In all, about 27,000 compounds went through this assay and about 250 (0.93%) were called active.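 Rule for the calls: active = mutant luminescence inhibited past about 50% while wild type luminescence and mutant growth stay under set limits (limit read from the data); inconclusive = mutant versus wild type luminescence inhibition gap past a set limit; inactive = the rest.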 Shown is part of a subset that was picked to be rich in actives.

This assay is described as follows: GCN4-lacZ reporter reduction in eIF2B-epsilon mutant yeast, primary screen, S. cerevisiae, eIF2B-epsilon R284H, Beta-Glo luminescence (AID 688). To be noted: growth inhibition: measured here: mutant yeast growth, toxicity, concentration not given here; inhibition: stronger effect = higher value, screened at 25 µM (by protocol). The method in brief:
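Material – yeast eIF2B-epsilon R284H mutant carrying GCN4–beta-galactosidase fusion · Medium – YPD yeast growth medium · Compound – one concentration, 25 µM, 0.25% DMSO · Times – 16 h at 30 °C exposure · Signal – Beta-Glo luminescence plus absorbance at 595 nm · Read-out – % inhibition of reporter signal and growth versus controls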
Consider `COc1ccc(CNCCCO)cc1OC`, for which the growth inhibition was 8.33% and the inhibition was -1.06% (inactive).

As for `CCOC(=O)CSc1nccc(N(C)C)c1C#N`, the growth inhibition is 12% and the inhibition was 24.8% (inactive).

Take `O=C(Nc1ccc(Br)cc1)c1cccc(NC(=O)C2C3CC4OC(=O)C2C4C3)c1` (configuration not stated): the growth inhibition is 3.13% and the inhibition is 27.9% (inactive).

Turning to `CN(C(=O)COc1ccccc1)c1nnc(-c2ccncc2)s1`, the inhibition was 10.2% (inactive).

For `O=C(COc1ccccc1Cl)Nn1cnnc1`, the growth inhibition was -7.89% and the inhibition is 14.3% (inactive).

In the case of `O=C(Nc1cccnc1)c1noc2c1CCCCC2`, the growth inhibition is 3.45% and the inhibition was 69% (active).

Take `COc1ccccc1NC(=O)CC(NCCN(C)C)C(=O)O` (configuration not stated): the growth inhibition was 18.9% and the inhibition is 15.2% (inactive).

Consider `Cn1c2c(c(=O)n(C)c1=O)C(c1cccc([N+](=O)[O-])c1)Nc1ccccc1O2` (configuration not stated), for which the growth inhibition was found to be -14.3% and the inhibition was 20.4% (inactive).

With `C=CCn1c(SCCOc2ccc(OC)cc2)nnc1C(NC(=O)c1ccc(OC)cc1)C(C)C` (configuration not stated), the growth inhibition is -10% and the inhibition was 21.4% (inactive).

Regarding `CCn1c(=O)cc(O)c2ccccc21`, the growth inhibition turned out to be 11.1% and the inhibition was 2.94% (inactive).

Consider `CCOC(=O)C1=C(C)NC2=C(C(=O)CC(C)(C)C2)C1c1ccsc1` (configuration not stated), for which the growth inhibition is -7.5% and the inhibition is 9.79% (inactive).

Take `O=C(Nc1nc2ccc(S(=O)(=O)N3CCCC3)cc2s1)C1CCCO1` (configuration not stated): the growth inhibition came out at -18.2% and the inhibition is 18.6% (inactive).

In the case of `CCOC(=O)c1cnc(SCC(=O)NCc2ccco2)nc1N`, the growth inhibition came to 5.17% and the inhibition was -10.3% (inactive).

As for `Cc1cccc(NC(=O)/C(=C\c2ccco2)NC(=O)c2ccccc2)c1`, the growth inhibition amounted to 10.8% and the inhibition is 15.4% (inactive).

On to `COCCNS(=O)(=O)c1cc(Br)ccc1OC`, for which the growth inhibition worked out at 9.09% and the inhibition was 18.4% (inactive).

Turning to `COc1ccc(OC)c(-n2nnnc2SCC(=O)Nc2cc(C)ccc2OC)c1`, the growth inhibition is -24.1% and the inhibition was 30.4% (inactive).

As for `CCOC(=O)c1cnc(SC)nc1Sc1ccc(Cl)cc1Cl`, the growth inhibition was 5% and the inhibition was 22.2% (inactive).

As to `COCc1[nH][nH]c(=O)c1C=Nc1ccc(F)cc1F`, the growth inhibition was 18.9% and the inhibition was 24.1% (inactive).

As for `C[C@H](NC(=O)OC(C)(C)C)c1nnc(SCC(N)=O)o1`, the growth inhibition came to 7.41% and the inhibition is 12.5% (inactive).

For `COC(=O)c1cccc(N(C(=O)c2ccco2)C(C(=O)NC2CCCC2)c2ccco2)c1` (configuration not stated), the inhibition was -17.9% (inactive).

For `CS(=O)(=O)c1ccc2nc(NC(=O)C3C4C=CC(C4)C3C(=O)O)sc2c1` (configuration not stated), the growth inhibition was found to be -6.9% and the inhibition is 55.1% (active).

Consider `Cn1c(SCC(=O)C(C)(C)C)nnc1-c1ccccn1`, for which the growth inhibition stood at 12.8% and the inhibition was 20.3% (inactive).

On to `Cc1nc(NC(=O)CN(C)S(=O)(=O)c2ccc(Cl)cc2)sc1C`, for which the growth inhibition was 5% and the inhibition was -24.3% (inactive).

Turning to `c1ccc(-n2ncc3c2ncn2c(C4CCCCC4)nnc32)cc1`, the inhibition was 16.1% (inactive).

As for `CCOC(=O)CN1C(=O)C(=O)c2cc(C)ccc21`, the growth inhibition is -4.55% and the inhibition is 21.8% (inactive).

Consider `O=C(O)c1cc(S(=O)(=O)N2CCCCCC2)c(Cl)cc1Cl`, for which the inhibition was 8.58% (inactive).

On to `COc1ccc(C2C(C(C)=O)=C(O)C(=O)N2Cc2cccnc2)cc1` (configuration not stated), for which the inhibition was -0.66% (inactive).

For `CCC(C(=O)NC1CCCC1)N(C(=O)c1snc(C(N)=O)c1N)c1ccc2c(c1)OCCO2` (configuration not stated), the growth inhibition is -13.6% and the inhibition was 52.4% (active).

As for `c1csc(-c2nc(-c3ccncc3)no2)c1`, the growth inhibition is 6.45% and the inhibition is 2.34% (inactive).

Consider `CCc1nnc(NC(=O)CSc2nc3ccccc3c(=O)n2CCCOC)s1`, for which the growth inhibition is -4.35% and the inhibition is -1.74% (inactive).

`COc1ccc(-n2c(SCC(=O)Nc3ccc4c(c3)OCO4)nnc2C(C)N2CCCCC2)cc1` (configuration not stated): the growth inhibition was -17.2% and the inhibition is 32% (inactive).

`OCCN1CCOCCOCCN(CCO)CCN(CCO)CC1`: the growth inhibition is -9.52% and the inhibition is 13.5% (inactive).

For `Cc1ccc(C2=CSC3=NS(=O)(=O)CCN23)cc1C`, the growth inhibition is -2.38% and the inhibition is 1.24% (inactive).

Regarding `CCOC(=O)NC(C(F)(F)F)(C(F)(F)F)P(=O)(c1ccccc1)c1ccccc1`, the growth inhibition was -5.56% and the inhibition is -15.8% (inactive).

As to `Cc1cc(NC(=O)CCC2COc3ccccc3O2)no1` (configuration not stated), the inhibition is -23.3% (inactive).

As to `CCc1c(-c2ccccc2)nc(N)c(C#N)c1-c1cccs1`, the growth inhibition was determined as -19.1% and the inhibition is 15.9% (inactive).

As for `CC(=O)OCc1cc2cc(C)ccc2[nH]c1=O`, the growth inhibition is -2.5% and the inhibition is -23.7% (inactive).

On to `CCSC1(SCC)N=C(N)C2(C#N)C(c3ccccc3)NC(C)=CC12C#N` (configuration not stated), for which the growth inhibition was -8.11% and the inhibition was -35% (inactive).

Regarding `CC/C(=N\O)C(C)(C)/[N+]([O-])=C/c1ccc(Br)cc1`, the growth inhibition was 5.26% and the inhibition was 9.15% (inactive).

Regarding `Cc1nn(C)cc1CNC(=O)Nc1ccc(Cl)cc1`, the growth inhibition amounted to -18.2% and the inhibition was -9.58% (inactive).

Consider `CC(=O)NC1(c2cccc(F)c2)CCN(CC(=O)NC(C)C)CC1`, for which the growth inhibition was 4.55% and the inhibition was 8.86% (inactive).

On to `Cc1ccc(NC(=O)N2CCC(c3nc4c(nnn4Cc4c(F)cccc4Cl)c(=O)[nH]3)CC2)cc1`, for which the growth inhibition is 6.06% and the inhibition is 14.6% (inactive).

As for `CCC(=O)N(Cc1cc2cc(OC)ccc2[nH]c1=O)c1ccccc1C`, the growth inhibition is 3.45% and the inhibition is 5.99% (inactive).

For the compound `CC1=C(C(=O)Nc2ccccc2)C(c2ccco2)C(C#N)=C(SCC(N)=O)N1` (configuration not stated), the growth inhibition was -15% and the inhibition is 11.1% (inactive).

For the compound `CC(C)C(NC(=O)c1ccc(Cl)cc1)C(=O)O` (configuration not stated), the growth inhibition worked out at 16.2% and the inhibition was 27.4% (inactive).

Turning to `O=C(Nc1nncs1)c1cccc(S(=O)(=O)N2CCCCC2)c1`, the growth inhibition is -27.3% and the inhibition is -2.85% (inactive).

Consider `O=C(CCCn1c(=O)oc2ccccc21)Nc1cccnc1`, for which the growth inhibition came out at -21.7% and the inhibition is 22.3% (inactive).

`Cc1cccc(C)c1NC(=O)CCCSc1nnc(-c2ccco2)n1-c1ccccc1`: the growth inhibition came to 11.5% and the inhibition is -14.1% (inactive).

Turning to `O=P(O)(CP(=O)(c1ccccc1)c1ccccc1)c1ccccc1`, the growth inhibition is 3.57% and the inhibition is -14.4% (inactive).

`Cc1nc2c(c(=O)n1Cc1ccco1)c1nc3ccccc3nc1n2Cc1ccccc1`: the inhibition is 16.6% (inactive).

As to `CCn1nccc1C(=O)Nc1ccc(Cl)c(Cl)c1`, the growth inhibition was -8.33% and the inhibition is 37.2% (inactive).

Take `Cc1cc(Oc2ccccc2)nc(N2CCOCC2)n1`: the growth inhibition was 5.41% and the inhibition is 12.4% (inactive).

Consider `Cc1cc2nnc(SCC(=O)N3CCN(c4ccccc4)CC3)n2c(N)n1`, for which the growth inhibition is -13.6% and the inhibition is 24.8% (inactive).

With `CCOC(=O)c1sc(C)c2c1NC(C)(c1cccc3ccccc13)NC2=O` (configuration not stated), the growth inhibition was determined as 2.7% and the inhibition is -8.97% (inactive).

Turning to `O=C1CCCc2nn(-c3ccccc3)nc21`, the growth inhibition came to 7.14% and the inhibition was 6.25% (inactive).

As for `CCCCNC(=O)CCNC(=O)c1ccc(C(C)(C)C)cc1`, the growth inhibition amounted to 22.6% and the inhibition was 20.7% (inactive).

For the compound `COCCOCCn1cnc2ccccc21`, the growth inhibition came to 6.67% and the inhibition is 18.1% (inactive).

Broadly, the inhibition is the relative decrease from the control value, in per cent.

The record behind these values is PubChem BioAssay AID688 (PCMD, 2007).
